Laboratory results from PubChem BioAssay.
Records with an inconclusive call do not appear.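 Rule for the calls, unless noted: active = cell viability at or below a set limit in both duplicate runs, the limit being the all-compound median minus 4 SD (cut at about 23% in these data, passing the limit was not always enough); inconclusive = no clear call, values can overlap the other calls; inactive = the rest.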

Assays:
[1] = S. cerevisiae growth inhibition in permissive medium (OD615), pilot counter-assay for S. cerevisiae lifespan shortening project, permissive growth control (AID 705;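 active = growth inhibition above 25% in both replicates, a cutoff set 3 SD above the mean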); conditions: OD615, 24 h, at 10 µM, hits give high values
Outline: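 System – S. cerevisiae with engineered DeaD lifespan system · Buffer or medium – SC raffinose/galactose permissive medium · Schedule – cells pre-grown 4 h, then 24 h compound exposure, 30 °C humidified · Technique – culture turbidity as optical density at 615 nm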

[2] = S. cerevisiae growth inhibition in restrictive medium, OD615, pilot screen, restrictive growth control, yeast lifespan reduction project (AID 706;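 active = growth inhibition above a set limit, 3 SD over mean compound inhibition, in both replicates, cut at about 43% in these data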;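 note: modified DeaD lifespan yeast strain shifted to restrictive glucose medium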); conditions: OD615, 48 h, at 10 µM, hits give high values
Outline: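 Material: engineered S. cerevisiae DeaD strain / Medium: glucose-based CSMM-D restrictive medium / Compound: single dose of 10 µM compound final, 0.25% DMSO / Timing: 4 h pre-incubation, 48 h exposure at 30 °C / Technique: OD615 absorbance reading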

[3] = doxorubicin toxicity protection in MRP-1 cells – H69AR cells, CellTiter-Glo, duplicate, MRP-1 activator project, pilot screen (AID 807;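 active = viability increase at or above a cutoff of the median across tested compounds plus 3 SD, cut at about 8.5% in these data, passing the limit was not always enough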;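 note: compound pretreatment 18-22 h then 72 h combined with doxorubicin; 0% = doxorubicin alone and 100% = vehicle without doxorubicin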); conditions: H69AR viability with doxorubicin, CellTiter-Glo luminescence; at 10 µM; hits give high values
[4] = viability of HCT116 without oncogenic beta-catenin – human colon tumor cells, pilot screen (AID 823); conditions: HCT116 beta-catenin knockout viability, CellTiter-Glo, 60 h; at 10 µM; hits give low values;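 note: 0% = wells killed by 20 µM Hyamine and 100% = untreated DMSO cell wells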
[5] = viability of PTEN-null HCT116 cells – cell-based, HCT116 clonal line, CellTiter-Glo, pilot screen (AID 824;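 active = viability at or below 27.92% in each of two runs, the all-compound median minus 4 SD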;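 note: 0% = 20 µM Hyamine control and 100% = vehicle cell control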); conditions: HCT116 PTEN-deleted viability, 60 h, at 10 µM, hits give low values
[6] = RAM pathway blockade in budding yeast – dse1pr::URA3 reporter, 5-FOA selection, pilot screen (AID 869;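 active = inhibition over a set limit, the all-compound mean plus 3 SD, in both replicate runs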;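 note: 0% = DMSO wells with no growth and 100% = 10 µM 1-NA-PP1 with full growth; RAM network block rescues cells from 5-FOA so hits raise OD615 growth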); conditions: S. cerevisiae dse1pr::URA3 5-FOA growth, OD615, 2 d, at 10 µM, hits give high values
[7] = RAM signaling pathway blockade in yeast – S. cerevisiae, Pdr1DBD-CYC8 efflux-inhibited sensitized strain, primary screen (AID 1298;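 active = RAM network inhibition above 8.4% in each of two replicates, 3 SD over the compound average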;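 note: 0% = DMSO untreated cells without growth and 100% = 10 µM 1-NA-PP1 full growth; higher means more yeast growth rescued from 5-FOA killing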); conditions: S. cerevisiae cbk1-as DSE1-URA3 strain, 5-FOA growth OD615, 2 d; at 50 µM; hits give high values

CCC(=O)N1CC(=O)Nc2ccc(F)cc2C1c1ccccc1 (stereo unspecified)
inactive: growth inhibition [1] -9.43% | growth inhibition [2] -11.4% | viability increase [3] -1% | viability [4] 92.2% | viability [5] 90.9% | inhibition [6] 2.25% | RAM network inhibition [7] 3.64%

Nc1ccc(S(=O)(=O)N2CCCCC2c2cccnc2)cc1 (stereo unspecified)
inactive: growth inhibition [1] -3.15% | growth inhibition [2] 0.935% | viability increase [3] -0.96% | viability [4] 103% | viability [5] 104% | inhibition [6] 0.625% | RAM network inhibition [7] -0.2%

O=C(O)C1CSC(c2cccnc2)N1 (stereo unspecified)
inactive: growth inhibition [1] -3.98% | growth inhibition [2] -8.32% | viability increase [3] -1.05% | viability [4] 99.3% | viability [5] 106% | inhibition [6] 3.04% | RAM network inhibition [7] 2.35%

C=Cn1ccnc1P(=S)(c1c(C)nn(-c2ccccc2)c1C)c1nccn1C=C
inactive: growth inhibition [1] 0.15% | growth inhibition [2] 13.2% | viability increase [3] -2.8% | viability [4] 93.8% | viability [5] 90.2% | inhibition [6] 1.75% | RAM network inhibition [7] 5.43%

O=C(CN1CC(c2ccccc2)CC1=O)Nc1ccccc1 (stereo unspecified)
inactive: growth inhibition [1] -20.4% | growth inhibition [2] -12.7% | viability increase [3] -1.8% | viability [4] 106% | viability [5] 95.4% | inhibition [6] 1.06% | RAM network inhibition [7] 4.01%

CCOc1ccc(-n2c(O)c(C=Nc3ccc(N4CCOCC4)cc3)c(=O)[nH]c2=O)cc1
inactive: growth inhibition [1] -8.12% | growth inhibition [2] -10.6% | viability increase [3] -3.19% | viability [4] 97.8% | viability [5] 103% | inhibition [6] 0.445% | RAM network inhibition [7] 5.35%

Cc1ccc(-n2nc(C)c3c2NC(=O)CSC3c2ccc3c(c2)OCO3)cc1 (stereo unspecified)
inactive: growth inhibition [1] -3.05% | growth inhibition [2] 2.3% | viability increase [3] 0.35% | viability [4] 89.9% | viability [5] 96.3% | inhibition [6] 0.385% | RAM network inhibition [7] 1.16%

COc1ccccc1N=Cc1c(O)n(C)c(=O)n(C)c1=O
inactive: growth inhibition [1] -6.69% | growth inhibition [2] 1.98% | viability increase [3] 0.23% | viability [4] 87.1% | viability [5] 99.6% | inhibition [6] -0.295% | RAM network inhibition [7] 2.71%

COc1ccc2nc(NC(=O)CCc3nc(C4=CCN(C)CC4)no3)sc2c1
inactive: growth inhibition [1] -7.66% | growth inhibition [2] 2.61% | viability increase [3] -2.1% | viability [4] 79.2% | viability [5] 91.7% | inhibition [6] 2.04% | RAM network inhibition [7] 5.11%

COc1ccc(CN2CC3CC(C2)c2cccc(=O)n2C3)cc1OC (stereo unspecified)
inactive: growth inhibition [1] -11.4% | growth inhibition [2] -6.36% | viability increase [3] -1.47% | viability [4] 93.2% | viability [5] 93.7% | inhibition [6] 2.04% | RAM network inhibition [7] 1.09%

COP(=S)(OC)SCN1C(=O)c2ccccc2C1=O
inactive: growth inhibition [1] 14% | growth inhibition [2] 26.2% | viability increase [3] -4.23% | viability [4] 94.2% | viability [5] 84.9% | inhibition [6] 1.48% | RAM network inhibition [7] 3.76%

CC(=O)Nc1ccc(OC(=O)N(C)c2ccccc2)cc1
inactive: growth inhibition [1] 1.69% | growth inhibition [2] -3.19% | viability increase [3] 0.24% | viability [4] 105% | viability [5] 100% | inhibition [6] 3.04% | RAM network inhibition [7] 3.59%

Cc1cc(C)n2c(Br)c(CN3CC4CC(C3)c3cccc(=O)n3C4)nc2n1 (stereo unspecified)
inactive: growth inhibition [1] -3.02% | growth inhibition [2] -5.3% | viability increase [3] -2.43% | viability [4] 90.9% | viability [5] 105% | inhibition [6] 1.09% | RAM network inhibition [7] -0.1%

CCOC(=O)c1c(C)n(Cc2ccccc2)c2ccc(OCC(O)Cn3nc(C)nc3C)cc12 (stereo unspecified)
inactive: growth inhibition [1] -0.525% | growth inhibition [2] 19.9% | viability increase [3] -0.16% | viability [4] 82.7% | viability [5] 88.3% | inhibition [6] -0.42% | RAM network inhibition [7] 0.63%

O=C(CN1CC(c2ccccc2)CC1=O)Nc1cccc(F)c1 (stereo unspecified)
inactive: growth inhibition [1] -10.1% | growth inhibition [2] -5.42% | viability increase [3] -4.37% | viability [4] 98.3% | viability [5] 96.5% | inhibition [6] 1.39% | RAM network inhibition [7] 4.67%

O=C(O)c1cc2ccccc2oc1=O
inactive: growth inhibition [1] -21.9% | growth inhibition [2] -5.03% | viability increase [3] -0.27% | viability [4] 103% | viability [5] 99.6% | inhibition [6] 1.08% | RAM network inhibition [7] 1.06%

NC(=O)CN1CC(c2ccccc2)CC1=O (stereo unspecified)
inactive: growth inhibition [1] -5.56% | growth inhibition [2] -19.9% | viability increase [3] -0.3% | viability [4] 105% | viability [5] 98% | inhibition [6] 0.295% | RAM network inhibition [7] 4.63%

O=c1c2ccccc2nc(-c2ccco2)n1-c1ccccn1
inactive: growth inhibition [1] -12.2% | growth inhibition [2] -7.09% | viability increase [3] -0.82% | viability [4] 107% | viability [5] 95.2% | inhibition [6] 1.16% | RAM network inhibition [7] 3.37%
